Results as given in PMC7703486 (Angewandte Chemie (International ed. in English), 2020).
Like-named read-outs stand apart in the source and are kept apart here.

Assays:
CDK2/cyclin A = CDK2/cyclin A (Homo sapiens, UniProt P24941); test: Biochemical assay CDK2/cyclin A
CDK1/cyclin B = CDK1/cyclin B (Homo sapiens, UniProt P06493); test: Biochemical assay CDK1/cyclin B
CDK5/p25 = CDK5/p25 (Homo sapiens, UniProt Q00535); test: Biochemical assay CDK5/p25
CDK6/cyclin D1 = CDK6/cyclin D1 (Homo sapiens, UniProt Q00534); test: Biochemical assay CDK6/cyclin D1
CDK4/cyclin D1 = CDK4/cyclin D1 (Homo sapiens, UniProt P11802); test: Biochemical assay CDK4/cyclin D1
CDK4 [1] = target: T1, CDK4 (Homo sapiens, UniProt P11802); test: Immunoblot degradation in OVCAR8 cells, CDK4; format: cell-based; details: OVCAR8 cells (Figure S2)
CDK4 [2] = target: T1, CDK4; test: Immunoblot degradation in Jurkat cells, CDK4; format: cell-based; details: 6 hours
CDK2 [3] = target: T2, CDK2 (Homo sapiens, UniProt P24941); test: Immunoblot degradation in Jurkat cells, CDK2; format: cell-based; details: 6 hours
In short: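 Jurkat cells exposed 6 h to test compound, at 1 μM in the initial degrader screen and otherwise at the indicated concentrations, then CDK2 read by immunoblot. Cereblon dependence was checked with an analogue carrying a methylated glutarimide that cannot engage cereblon, under the same 6 h conditions.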

CDK5 [4] = target: T3, CDK5 (Homo sapiens, UniProt Q00535); test: Immunoblot degradation in Jurkat cells, CDK5; format: cell-based; details: 6 hours
CDK1 [5] = target: T4, CDK1 (Homo sapiens, UniProt P06493); test: Immunoblot degradation in Jurkat cells, CDK1; format: cell-based; details: 6 hours
CDK9 = CDK9 (Homo sapiens, UniProt P50750); test: Immunoblot degradation in Jurkat cells, CDK9; format: cell-based; details: 6 hours
CDK6 [6] = target: T5, CDK6 (Homo sapiens, UniProt Q00534); test: Immunoblot degradation in OVCAR8 cells, CDK6; format: cell-based; details: OVCAR8 cells (Figure S2)
CDK7 = CDK7 (Homo sapiens, UniProt P50613); test: Immunoblot degradation in Jurkat cells, CDK7; format: cell-based; details: 6 hours
CDK6 [7] = target: T5, CDK6; test: Immunoblot degradation in Jurkat cells, CDK6; format: cell-based; details: 6 hours
CDK9/cyclin T1 = CDK9/cyclin T1 (Homo sapiens, UniProt P50750); test: Biochemical assay CDK9/cyclin T1
CDK7/cyclin H = CDK7/cyclin H (Homo sapiens, UniProt P50613); test: Biochemical assay CDK7/cyclin H
Aurora A [8] = target: T6, Aurora A (Homo sapiens, UniProt O14965); test: Pulse-chase SILAC MS proteomics in OVCAR8 cells, Aurora A; format: cell-based; details: OVCAR8, 250 nM, 6 hours
T6 sequence (O14965 1-403): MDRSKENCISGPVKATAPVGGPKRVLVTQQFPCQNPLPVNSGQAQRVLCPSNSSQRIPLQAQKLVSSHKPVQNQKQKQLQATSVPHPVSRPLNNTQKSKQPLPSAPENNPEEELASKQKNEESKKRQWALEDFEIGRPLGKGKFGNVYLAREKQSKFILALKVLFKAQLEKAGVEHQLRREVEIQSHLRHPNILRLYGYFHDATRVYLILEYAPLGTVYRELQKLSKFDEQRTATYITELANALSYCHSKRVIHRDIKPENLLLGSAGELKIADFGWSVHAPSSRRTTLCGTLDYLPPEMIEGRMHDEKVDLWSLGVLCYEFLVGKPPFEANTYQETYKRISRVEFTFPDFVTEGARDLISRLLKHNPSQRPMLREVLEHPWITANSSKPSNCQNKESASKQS

more than 400 kinases = test: KINOMEscan panel profiling; format: binding; details: 1 μM
RSK1 (RPS6KA1) = RSK1 (RPS6KA1) (Homo sapiens, UniProt Q15418); test: Pulse-chase SILAC MS proteomics in OVCAR8 cells, RSK1; format: cell-based; details: OVCAR8, 250 nM, 6 hours
CDK2 [9] = target: T2, CDK2; test: Immunoblot degradation in OVCAR8 cells, CDK2; format: cell-based; details: 6 hours
CDK5 [10] = target: T3, CDK5; test: Pulse-chase SILAC MS proteomics in OVCAR8 cells, CDK5; format: cell-based; details: OVCAR8, 250 nM, 6 hours
CDK2 [11] = target: T2, CDK2; test: Immunoblot degradation in CRBN-null Jurkat cells, CDK2; format: cell-based; details: 6 hours
In short: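 Used to test whether degradation requires cereblon: CRBN-null Jurkat cells treated 6 h with test compound, then CDK2 levels read by immunoblot.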

STK33 = STK33 (Homo sapiens, UniProt Q9BYT3); test: Pulse-chase SILAC MS proteomics in OVCAR8 cells, STK33; format: cell-based; details: OVCAR8, 250 nM, 6 hours
CDK5 [12] = target: T3, CDK5; test: Immunoblot degradation in OVCAR8 cells, CDK5; format: cell-based; details: 6 hours
CDK2 [13] = target: T2, CDK2; test: KINOMEscan, CDK2; format: binding; details: 1 μM; only CDK with potent inhibition; CDK1 not in panel
CRBN = CRBN (Homo sapiens, UniProt Q96SW2); test: Cellular CRBN engagement assay; format: cell-based
JNK2 (MAPK9) = JNK2 (MAPK9) (Homo sapiens, UniProt P45984); test: Pulse-chase SILAC MS proteomics in OVCAR8 cells, JNK2; format: cell-based; details: OVCAR8, 250 nM, 6 hours
CDK1 [14] = target: T4, CDK1; test: Immunoblot degradation in OVCAR8 cells, CDK1; format: cell-based; details: 6 hours
Aurora A [15] = target: T6, Aurora A; test: Degradation in OVCAR8 cells, Aurora A; format: cell-based; details: OVCAR8, same conditions (Figure S3)
CDK2 [16] = target: T2, CDK2; test: Pulse-chase SILAC MS proteomics in OVCAR8 cells, CDK2; format: cell-based; details: OVCAR8, 250 nM, 6 hours
OVCAR8 cells = test: Growth rate inhibition in OVCAR8 cells; format: cell-based
Aurora A [17] = target: T6, Aurora A; test: Biochemical activity assay Aurora A
[18] = read-out: CDK2/cyclin A IC50, Table 1, degraders, tested in duplicate
[19] = read-out: CDK1/cyclin B IC50, Table 1, degraders, tested in duplicate
[20] = read-out: CDK5 IC50, Table 2, w/p25, duplicate
[21] = read-out: CDK2 IC50, Table 2, w/cyclin A, duplicate
[22] = read-out: CDK6 IC50, Table 2, w/cyclin D1, duplicate
[23] = read-out: CDK1 IC50, Table 2, w/cyclin B, duplicate
[24] = read-out: CDK4 IC50, Table 2, w/cyclin D1, duplicate

Chain of CDK1/cyclin B (P06493 whole entry): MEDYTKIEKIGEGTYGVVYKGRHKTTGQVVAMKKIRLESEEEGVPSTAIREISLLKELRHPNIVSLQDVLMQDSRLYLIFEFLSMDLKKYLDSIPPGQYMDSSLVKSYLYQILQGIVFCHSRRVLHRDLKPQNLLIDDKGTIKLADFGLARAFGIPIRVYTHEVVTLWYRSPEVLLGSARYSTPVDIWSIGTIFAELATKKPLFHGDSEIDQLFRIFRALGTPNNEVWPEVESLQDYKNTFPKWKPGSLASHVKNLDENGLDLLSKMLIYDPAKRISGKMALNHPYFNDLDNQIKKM
Chain of CDK1/cyclin B (P14635 whole entry partner): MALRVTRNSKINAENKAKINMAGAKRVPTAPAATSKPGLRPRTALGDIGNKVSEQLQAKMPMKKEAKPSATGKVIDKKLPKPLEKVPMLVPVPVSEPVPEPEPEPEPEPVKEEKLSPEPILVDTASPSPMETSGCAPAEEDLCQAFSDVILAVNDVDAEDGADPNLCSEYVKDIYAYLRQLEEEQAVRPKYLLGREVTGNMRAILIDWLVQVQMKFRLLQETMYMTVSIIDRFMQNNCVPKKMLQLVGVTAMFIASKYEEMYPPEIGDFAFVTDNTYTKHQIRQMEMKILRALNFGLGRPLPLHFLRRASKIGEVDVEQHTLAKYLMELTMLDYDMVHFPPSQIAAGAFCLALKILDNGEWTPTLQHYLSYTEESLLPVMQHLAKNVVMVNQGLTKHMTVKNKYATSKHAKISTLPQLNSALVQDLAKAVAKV
T4 sequence (P06493 whole entry): as the sequence (P06493 whole entry) above
Chain of CDK7/cyclin H (P50613 whole entry): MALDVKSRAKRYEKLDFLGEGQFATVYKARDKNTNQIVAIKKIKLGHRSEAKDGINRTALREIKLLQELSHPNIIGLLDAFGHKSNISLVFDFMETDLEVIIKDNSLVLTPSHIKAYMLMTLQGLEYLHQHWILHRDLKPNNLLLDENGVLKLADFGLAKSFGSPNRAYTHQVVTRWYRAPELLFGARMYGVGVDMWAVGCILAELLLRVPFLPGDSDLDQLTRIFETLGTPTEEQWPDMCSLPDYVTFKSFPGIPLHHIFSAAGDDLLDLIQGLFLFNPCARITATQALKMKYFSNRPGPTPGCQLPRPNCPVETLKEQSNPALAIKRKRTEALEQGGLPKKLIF
Chain of CDK7/cyclin H (P51946 whole entry partner): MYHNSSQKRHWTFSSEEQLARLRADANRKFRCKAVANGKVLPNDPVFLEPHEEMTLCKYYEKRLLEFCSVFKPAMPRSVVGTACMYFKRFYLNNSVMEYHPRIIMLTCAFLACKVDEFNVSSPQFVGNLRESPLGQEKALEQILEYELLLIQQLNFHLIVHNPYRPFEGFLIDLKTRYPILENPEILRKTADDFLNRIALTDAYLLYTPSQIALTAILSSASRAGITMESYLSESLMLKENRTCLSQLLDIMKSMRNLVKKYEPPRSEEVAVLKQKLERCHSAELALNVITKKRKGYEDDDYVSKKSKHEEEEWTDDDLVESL
Chain of CDK5/p25 (Q00535 whole entry): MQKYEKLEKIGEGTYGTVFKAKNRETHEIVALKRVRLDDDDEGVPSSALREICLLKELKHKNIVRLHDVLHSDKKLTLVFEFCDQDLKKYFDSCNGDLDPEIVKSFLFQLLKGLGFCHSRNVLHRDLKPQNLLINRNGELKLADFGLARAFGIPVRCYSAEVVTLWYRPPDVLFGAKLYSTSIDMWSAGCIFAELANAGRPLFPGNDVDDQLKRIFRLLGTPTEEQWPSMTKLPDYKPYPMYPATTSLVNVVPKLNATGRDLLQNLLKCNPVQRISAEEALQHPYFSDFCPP
Chain of CDK5/p25 (Q15078 99-307 partner limits assumed): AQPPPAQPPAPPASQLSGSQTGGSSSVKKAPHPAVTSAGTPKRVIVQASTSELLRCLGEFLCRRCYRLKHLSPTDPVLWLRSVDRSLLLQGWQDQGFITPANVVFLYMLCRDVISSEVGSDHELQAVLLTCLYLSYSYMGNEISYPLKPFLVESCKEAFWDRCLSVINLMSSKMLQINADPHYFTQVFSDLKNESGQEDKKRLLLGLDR
T3 sequence (Q00535 whole entry): as the sequence (Q00535 whole entry) above
T5 sequence (Q00534 whole entry): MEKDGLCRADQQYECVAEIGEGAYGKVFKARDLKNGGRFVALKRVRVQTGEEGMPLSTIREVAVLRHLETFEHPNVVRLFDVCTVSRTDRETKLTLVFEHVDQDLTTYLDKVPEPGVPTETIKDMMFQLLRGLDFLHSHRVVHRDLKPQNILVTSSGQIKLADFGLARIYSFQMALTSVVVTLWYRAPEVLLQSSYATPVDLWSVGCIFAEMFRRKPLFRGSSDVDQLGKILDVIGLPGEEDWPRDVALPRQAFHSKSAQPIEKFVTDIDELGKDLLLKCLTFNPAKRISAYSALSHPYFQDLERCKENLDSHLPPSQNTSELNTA
Chain of CDK6/cyclin D1 (Q00534 whole entry): as above
Chain of CDK6/cyclin D1 (P24385 whole entry partner): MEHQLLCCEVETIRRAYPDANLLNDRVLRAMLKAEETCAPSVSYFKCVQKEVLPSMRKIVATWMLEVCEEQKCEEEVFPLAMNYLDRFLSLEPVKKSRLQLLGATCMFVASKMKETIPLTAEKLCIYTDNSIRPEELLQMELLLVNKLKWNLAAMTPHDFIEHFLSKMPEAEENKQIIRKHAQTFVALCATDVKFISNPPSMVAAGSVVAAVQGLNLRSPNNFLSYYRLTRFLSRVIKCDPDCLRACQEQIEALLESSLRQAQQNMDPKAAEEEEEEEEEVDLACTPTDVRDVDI
Chain of CDK9/cyclin T1 (P50750 whole entry): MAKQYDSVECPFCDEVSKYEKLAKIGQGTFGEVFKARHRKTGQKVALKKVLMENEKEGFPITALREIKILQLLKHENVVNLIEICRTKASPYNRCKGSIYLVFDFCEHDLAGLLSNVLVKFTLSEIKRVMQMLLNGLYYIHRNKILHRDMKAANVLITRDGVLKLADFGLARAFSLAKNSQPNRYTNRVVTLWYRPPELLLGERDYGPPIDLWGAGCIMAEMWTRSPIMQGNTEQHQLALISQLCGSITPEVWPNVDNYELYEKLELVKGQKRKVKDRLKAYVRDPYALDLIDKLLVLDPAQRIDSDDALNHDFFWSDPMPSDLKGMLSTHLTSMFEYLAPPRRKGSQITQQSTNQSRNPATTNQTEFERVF
Chain of CDK9/cyclin T1 (O60563 whole entry partner): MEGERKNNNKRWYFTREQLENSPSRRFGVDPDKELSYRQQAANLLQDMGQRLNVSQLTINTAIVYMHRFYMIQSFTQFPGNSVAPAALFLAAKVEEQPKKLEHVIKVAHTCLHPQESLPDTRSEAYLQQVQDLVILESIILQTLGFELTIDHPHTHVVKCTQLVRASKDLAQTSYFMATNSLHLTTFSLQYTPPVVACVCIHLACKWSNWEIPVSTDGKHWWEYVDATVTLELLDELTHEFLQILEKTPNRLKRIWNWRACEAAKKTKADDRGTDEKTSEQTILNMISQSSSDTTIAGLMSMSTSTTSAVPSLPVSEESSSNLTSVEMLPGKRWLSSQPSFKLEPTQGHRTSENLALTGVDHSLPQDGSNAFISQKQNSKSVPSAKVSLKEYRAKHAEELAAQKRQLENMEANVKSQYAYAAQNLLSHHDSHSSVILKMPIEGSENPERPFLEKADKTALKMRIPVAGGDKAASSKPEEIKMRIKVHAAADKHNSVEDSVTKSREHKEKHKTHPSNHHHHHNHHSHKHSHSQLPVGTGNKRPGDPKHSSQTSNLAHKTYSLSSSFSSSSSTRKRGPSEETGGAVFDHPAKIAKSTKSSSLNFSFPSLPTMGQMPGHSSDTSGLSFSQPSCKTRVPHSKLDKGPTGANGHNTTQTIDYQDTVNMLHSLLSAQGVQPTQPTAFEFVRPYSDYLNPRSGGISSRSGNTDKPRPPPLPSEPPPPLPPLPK
T1 sequence (P11802 whole entry): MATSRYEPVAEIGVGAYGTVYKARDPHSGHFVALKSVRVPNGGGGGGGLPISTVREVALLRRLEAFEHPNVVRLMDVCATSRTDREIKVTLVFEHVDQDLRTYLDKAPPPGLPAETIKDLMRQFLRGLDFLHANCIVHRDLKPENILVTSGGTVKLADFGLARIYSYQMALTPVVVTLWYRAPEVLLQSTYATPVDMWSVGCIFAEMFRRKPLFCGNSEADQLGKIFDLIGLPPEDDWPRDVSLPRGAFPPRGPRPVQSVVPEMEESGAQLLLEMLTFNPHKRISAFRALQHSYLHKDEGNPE
Chain of CDK4/cyclin D1 (P11802 whole entry): as above
Chain of CDK4/cyclin D1 (P24385 whole entry partner): as the sequence (P24385 whole entry partner) above
Chain of CDK7 (P50613 whole entry): as the sequence (P50613 whole entry) above
Chain of CDK9 (P50750 whole entry): as the sequence (P50750 whole entry) above

Compound: NC(=O)c1c(F)cccc1Nc1nc(NC2CCN(S(=O)(=O)CCNC(=O)CCOCCOCCOCCOCCOc3cccc4c3C(=O)N(C3CCC(=O)NC3=O)C4=O)CC2)ncc1Br (stereo not drawn) [TMX-1111]
- IC50 (CDK2/cyclin A; [18]): 6.4 nM
- IC50 (CDK1/cyclin B; [19]): 9.5 nM

Compound: NC(=O)c1c(F)cccc1Nc1nc(Nc2ccc(S(N)(=O)=O)cc2)ncc1Br [TMX-3013]
- IC50 (CDK5/p25; [20]): 0.5 nM
- IC50 (CDK2/cyclin A; [21]): < 0.5 nM
- IC50 (CDK6/cyclin D1; [22]): 15.6 nM
- IC50 (CDK1/cyclin B; [23]): 0.9 nM
- IC50 (CDK4/cyclin D1; [24]): 24.5 nM

Compound: NC(=O)c1c(F)cccc1Nc1nc(NC2CCN(S(=O)(=O)CCNC(=O)CCOCCOCCOc3cccc4c3C(=O)N(C3CCC(=O)NC3=O)C4=O)CC2)ncc1Br (stereo not drawn) [TMX-1128]
- IC50 (CDK2/cyclin A; [18]): 4.9 nM
- IC50 (CDK1/cyclin B; [19]): 11.6 nM

Compound: Cc1cc(S(N)(=O)=O)ccc1Nc1ncc(Br)c(Nc2cccc(F)c2C(N)=O)n1 [TMX-3010]
- IC50 (CDK5/p25; [20]): 0.9 nM
- discrimination for inhibiting CDK1, CDK2, and CDK5 over CDK4 and CDK6 (CDK2/cyclin A; benchmarked to CDK2 IC50 value): hundred-fold
- IC50 (CDK2/cyclin A; [21]): 0.7 nM
- IC50 (CDK6/cyclin D1; [22]): 84.1 nM
- IC50 (CDK1/cyclin B; [23]): 1.2 nM
- IC50 (CDK4/cyclin D1; [24]): 135 nM

Compound: NC(=O)c1c(F)cccc1Nc1nc(NC2CCN(S(=O)(=O)CCNC(=O)CCCCCCCCOc3cccc4c3C(=O)N(C3CCC(=O)NC3=O)C4=O)CC2)ncc1Br (stereo not drawn) [TMX-1160]
- CDK4 degradation (CDK4 [1]): not degraded
- CDK4 degradation (CDK4 [2]; immunoblot (Figure 2B)): potently degraded
- IC50 (CDK2/cyclin A; [18]): 28.7 nM
- CDK2 degradation (CDK2 [3]; 1 μM): induced CDK2 degradation
- IC50 (CDK1/cyclin B; [19]): 8.5 nM
- CDK5 degradation (CDK5 [4]; immunoblot (Figure 2B)): potently degraded
- CDK1 degradation (CDK1 [5]; 1 μM): no CDK1 degradation was observed
- CDK9 degradation (CDK9; immunoblot (Figure 2B)): not degraded
- CDK6 degradation (CDK6 [6]): not degraded
- CDK7 degradation (CDK7; immunoblot (Figure 2B)): not degraded
- CDK6 degradation (CDK6 [7]; immunoblot (Figure 2B)): potently degraded

Compound: NC(=O)c1c(F)cccc1Nc1nc(NC2CCN(S(=O)(=O)CCNC(=O)CCCCCCCOc3cccc4c3C(=O)N(C3CCC(=O)NC3=O)C4=O)CC2)ncc1Br (stereo not drawn) [TMX-1162]
- IC50 (CDK2/cyclin A; [18]): 17.1 nM
- CDK2 degradation (CDK2 [3]; 1 μM): induced CDK2 degradation
- IC50 (CDK1/cyclin B; [19]): 8.5 nM
- CDK1 degradation (CDK1 [5]; 1 μM): no CDK1 degradation was observed

Compound: NC(=O)c1c(F)cccc1Nc1nc(NC2CCN(S(=O)(=O)CCNC(=O)CCOCCOCCOCCOCCOCCOCCOCCOCCOc3cccc4c3C(=O)N(C3CCC(=O)NC3=O)C4=O)CC2)ncc1Br (stereo not drawn) [TMX-1146]
- IC50 (CDK2/cyclin A; [18]): 7.3 nM
- IC50 (CDK1/cyclin B; [19]): 15.5 nM

Compound: NC(=O)c1c(F)cccc1Nc1nc(Nc2ccc(S(=O)(=O)NCCOCCOCCOCCOCCNc3cccc4c3C(=O)N(C3CCC(=O)NC3=O)C4=O)cc2)ncc1Br (stereo not drawn) [TMX-2138]
- IC50 (CDK9/cyclin T1; read-out: CDK9/cyclin T1 IC50, Table 3, duplicate): 25.7 nM
- IC50 (CDK5/p25; read-out: CDK5/p25 IC50, Table 3, duplicate): 7 nM
- IC50 (CDK2/cyclin A; read-out: CDK2/cyclin A IC50, Table 3, duplicate): 10.9 nM
- IC50 (CDK6/cyclin D1; read-out: CDK6/cyclin D1 IC50, Table 3, duplicate): 465 nM
- IC50 (CDK1/cyclin B; read-out: CDK1/cyclin B IC50, Table 3, duplicate): 8.7 nM
- IC50 (CDK7/cyclin H; read-out: CDK7/cyclin H IC50, Table 3, duplicate): 286 nM
- IC50 (CDK4/cyclin D1; read-out: CDK4/cyclin D1 IC50, Table 3, duplicate): 901 nM

Compound: CS(=O)(=O)N1CCC(Nc2ncc(Br)c(Nc3cccc(F)c3C(N)=O)n2)CC1 [TMX-2039]
- enzymatic IC50 CDK9 (CDK9/cyclin T1; Figure 1): low nanomolar
- enzymatic IC50 CDK2 (CDK2/cyclin A; Figure 1): low nanomolar
- enzymatic IC50 CDK6 (CDK6/cyclin D1; Figure 1): low nanomolar
- enzymatic IC50 CDK1 (CDK1/cyclin B; Figure 1): low nanomolar
- enzymatic IC50 CDK7 (CDK7/cyclin H; Figure 1): low nanomolar
- enzymatic IC50 CDK4 (CDK4/cyclin D1; Figure 1): low nanomolar

Compound: Cc1cc(S(=O)(=O)NCCOCCOCCOCCOCCNc2cccc3c2C(=O)N(C2CCC(=O)NC2=O)C3=O)ccc1Nc1ncc(Br)c(Nc2cccc(F)c2C(N)=O)n1 (stereo not drawn) [TMX-2172]
- IC50 (CDK9/cyclin T1): 2640 nM
- Aurora A degradation (proteomics) (Aurora A [8]): effectively degraded
- number of kinases with >99% inhibition compared to DMSO (more than 400 kinases): 14
- degree of degradation of RSK1 (RPS6KA1) (proteomics) (RSK1 (RPS6KA1)): relatively weak
- CDK2 degradation (CDK2 [9]): degraded in a dose dependent manner
- CDK5 degradation (proteomics) (CDK5 [10]): effectively degraded
- CDK4 degradation (CDK4 [2]; 250 nM, immunoblot): not affected
- CDK2 degradation (CDK2 [11]): no CDK2 degradation was detected
- IC50 (CDK5/p25): 6.8 nM
- IC50 (CDK2/cyclin A): 6.5 nM
- degree of degradation of STK33 (proteomics) (STK33): relatively weak
- CDK5 degradation (CDK5 [12]): degraded in a dose dependent manner
- CDK2 inhibition in KINOMEscan (CDK2 [13]): potent inhibition
- IC50 (CDK6/cyclin D1): 2220 nM
- CDK2 degradation (CDK2 [3]; 250 nM): induced CDK2 degradation
- IC50 (CRBN): 46.9 nM
- IC50 (CDK1/cyclin B): 20.3 nM
- degree of degradation of JNK2 (MAPK9) (proteomics) (JNK2 (MAPK9)): relatively weak
- CDK5 degradation (CDK5 [4]; immunoblot (Figure 3A)): retained the ability to degrade CDK5
- CDK1 degradation (CDK1 [5]; 250 nM): not affected
- IC50 (CDK7/cyclin H): 2620 nM
- CDK9 degradation (CDK9; 250 nM, immunoblot): not affected
- IC50 (CDK4/cyclin D1): 7390 nM
- CDK7 degradation (CDK7; 250 nM, immunoblot): not affected
- CDK6 degradation (CDK6 [7]; 250 nM, immunoblot): not affected
- CDK1 degradation (CDK1 [14]): remained intact
- concentration needed to achieve observable Aurora A degradation (Aurora A [15]): 5 µM
- CDK2 degradation (proteomics) (CDK2 [16]): effectively degraded
- growth rate inhibitory effect (OVCAR8 cells): strong growth rate inhibitory effects
- growth rate inhibitory potency relative to non-degrading control ZXH-7035 (OVCAR8 cells; 72 hours): approximately 8.5 fold
- IC50 (Aurora A [17]): 205 nM

Compound: NC(=O)c1c(F)cccc1Nc1nc(NC2CCN(S(=O)(=O)CCNC(=O)CCCCCOc3cccc4c3C(=O)N(C3CCC(=O)NC3=O)C4=O)CC2)ncc1Br (stereo not drawn) [TMX-1169]
- IC50 (CDK2/cyclin A; [18]): 20.5 nM
- IC50 (CDK1/cyclin B; [19]): 31 nM
